Reference: ChEMBL document CHEMBL1124565, “Synthesis and receptor affinities of some conformationally restricted analogues of the dopamine D1 selective ligand (5R)-8-chloro-2,3,4,5-tetrahydro-3-methyl-5-phenyl- 1H-3-benzazepin-7-ol” (J Med Chem, 1989)

Legend:
[1] = biological target: T1, D(2) dopamine receptor (Rattus norvegicus, UniProt P61169); test: In vitro affinity of compound towards Dopamine receptor D2 was determined by measuring their ability to displace [3H]spiperone from rat striatal homogenates
T1 sequence (P61169 whole entry): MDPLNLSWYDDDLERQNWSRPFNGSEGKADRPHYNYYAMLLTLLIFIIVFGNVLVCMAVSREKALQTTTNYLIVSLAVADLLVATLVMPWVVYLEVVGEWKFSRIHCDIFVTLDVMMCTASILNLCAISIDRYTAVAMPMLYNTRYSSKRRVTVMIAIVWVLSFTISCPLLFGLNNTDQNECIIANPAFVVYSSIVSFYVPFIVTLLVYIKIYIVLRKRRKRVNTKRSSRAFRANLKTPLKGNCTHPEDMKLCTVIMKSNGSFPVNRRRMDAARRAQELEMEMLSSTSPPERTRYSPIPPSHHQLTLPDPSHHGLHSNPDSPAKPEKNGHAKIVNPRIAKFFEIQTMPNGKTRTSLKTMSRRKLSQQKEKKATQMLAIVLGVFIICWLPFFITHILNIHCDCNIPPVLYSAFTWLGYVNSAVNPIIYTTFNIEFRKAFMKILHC
Method in brief: (§1)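 Striatum from male Sprague-Dawley rats (150-250 g), homogenized in ice-cold 50 mM Tris-HCl pH 7.4, centrifuged 20000g 10 min twice, resuspended in Tris buffer with 120 mM NaCl, 5 mM CaCl2, 1 mM MgCl2. Competition against [3H]spiperone (final approximately 0.3 nM), triplicate tubes, 37 °C 20 min, vacuum filtration over GF/B with ice-cold buffer rinses, scintillation counting.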

[2] = biological target: T2, D(1A) dopamine receptor (Rattus norvegicus, UniProt P18901); test: In vitro affinity of compound towards dopamine (D1) receptor was determined by measuring their ability to displace [3H]SCH-23,390 from rat striatal homogenates
T2 sequence (P18901 whole entry): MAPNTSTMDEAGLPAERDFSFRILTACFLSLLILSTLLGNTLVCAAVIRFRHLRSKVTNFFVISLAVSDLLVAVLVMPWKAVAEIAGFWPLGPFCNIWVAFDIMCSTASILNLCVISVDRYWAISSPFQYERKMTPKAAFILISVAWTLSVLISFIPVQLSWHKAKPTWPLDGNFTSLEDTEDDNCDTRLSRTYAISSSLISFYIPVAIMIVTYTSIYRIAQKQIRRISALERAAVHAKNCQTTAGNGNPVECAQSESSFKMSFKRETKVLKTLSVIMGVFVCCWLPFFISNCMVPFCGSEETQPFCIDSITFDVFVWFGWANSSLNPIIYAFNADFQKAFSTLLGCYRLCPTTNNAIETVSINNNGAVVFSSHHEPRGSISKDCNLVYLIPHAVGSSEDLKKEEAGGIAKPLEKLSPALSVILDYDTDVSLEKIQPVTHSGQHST

[3] = biological target: T2, D(1A) dopamine receptor; test: Inhibition of [3H]SCH-23390 binding to rat striatal homogenate dopamine receptor D1
Method in brief: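 Pooled striatal membranes from male Sprague-Dawley rats (150-250 g), washed twice by homogenization/centrifugation (20000g, 10 min) in 50 mM Tris-HCl pH 7.4, final buffer adding 120 mM NaCl, 5 mM CaCl2, 1 mM MgCl2. Test agents at various concentrations compete with [3H]SCH 23390; triplicate, 37 °C for 20 min, rapid GF/B filtration, liquid scintillation counting.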

[4] = biological target: T1, D(2) dopamine receptor; test: Displacement of [3H]spiperone from rat striatal homogenate dopamine receptor D2; method in brief: as §1

Compound | Ki [1] | Ki [2] | Ki [3] | Ki [4]
CN1CCc2cc(O)c(O)cc2[C@H]2c3ccccc3CC[C@@H]21 | 2410 nM | 68 nM | – | –
CN1CCc2cc(Cl)c(O)cc2[C@@H]2c3ccccc3CC[C@H]21 | – | – | 531 nM | –
COc1cc2c(cc1O)[C@H]1c3ccccc3CC[C@@H]1N(C)CC2 | – | – | 23.6 nM | 2480 nM
CN1CCc2cc(Cl)c(O)cc2[C@@H]2c3ccccc3CC[C@@H]21 (relative stereo) | – | – | 474 nM | –
COc1cc2c(cc1O)CCN(C)[C@H]1CCc3ccccc3[C@H]21 | – | – | 1660 nM | 6400 nM
COc1cc2c(cc1O)[C@@H]1c3ccccc3CC[C@@H]1N(C)CC2 | – | – | 4200 nM | > 100000 nM
CN1CCc2cc(O)c(O)cc2[C@@H]2c3ccccc3CC[C@@H]21 | > 100000 nM | 1730 nM | – | –
Cc1cc2c(cc1O)[C@H]1c3ccccc3CC[C@@H]1N(C)CC2 | – | – | 7.1 nM | 1510 nM
CN1CCc2ccc(O)cc2[C@H]2c3ccccc3CC[C@@H]21 | – | – | 72.6 nM | 7870 nM
COc1cc2c(cc1O)CCN(C)[C@H]1CCc3ccccc3[C@@H]21 | – | – | 24400 nM | > 100000 nM
CN1CCc2cc(Cl)c(O)cc2[C@@H]2c3ccccc3CC[C@@H]21 | – | – | 513 nM | –
CN1CCc2cc(Cl)c(O)cc2[C@H]2c3ccccc3CC[C@@H]21 [ECOPIPAM] | – | – | 1.9 nM | –
CN1CCc2cc(Cl)c(O)cc2[C@H]2c3ccccc3CC[C@H]21 | – | – | 898 nM | –
CN1CCc2cc(Cl)c(O)cc2C2c3ccccc3CCC21 (trans isomer) | – | – | 3.3 nM | –
